# The source made the active and inactive calls.
# Columns and labels:
# [1] = Cmax in anesthetized C57BL/6J mouse brain at 10 mg/kg, ip administered as single dose measured upto 240 mins in presence of tween-80 by LC-MS/MS analysis; assay type: ADME, organism-based; parameters: dose 10 mg/kg, route intraperitoneal; settings: in vivo, 4 h
# Procedure, shortened: (§1)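 Male and female mice (C57BL/6J or C57BL/6J x 129 F1), postnatal days 21-28, single i.p. injection at 10 mL/kg in vegetable oil or ethanol–Tween 80–saline (1:1:18). Blood taken by cardiac puncture under isoflurane at time points 15–240 min. Plasma and PBS brain homogenate extracted with ice-cold acetonitrile, diazepam internal standard, quantified by LC-MS/MS. Mean concentrations per time point (n = 3-5); noncompartmental analysis.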
# [2] = Dissociation constant, pKa of compound; assay type: physicochemical
# [3] = AUC in anesthetized C57BL/6J mouse brain at 10 mg/kg, ip administered as single dose measured upto 240 mins in presence of vegetable oil by LC-MS/MS analysis; assay type: ADME, organism-based; parameters: dose 10 mg/kg, time < 4 hr, route intraperitoneal; settings: in vivo, 4 h; procedure, shortened: as §1
# [4] = AUC in anesthetized C57BL/6J mouse plasma at 10 mg/kg, ip administered as single dose measured upto 240 mins in presence of tween-80 by LC-MS/MS analysis; assay type: ADME, organism-based; parameters: dose 10 mg/kg, time < 4 hr, route intraperitoneal; procedure, shortened: as §1
# [5] = AUC in anesthetized C57BL/6J mouse brain at 10 mg/kg, ip administered as single dose measured upto 240 mins by LC-MS/MS analysis; assay type: ADME, organism-based; parameters: dose 10 mg/kg, time < 4 hr, route intraperitoneal; settings: in vivo, 4 h; procedure, shortened: as §1
# [6] = Drug uptake in plasma of anesthetized C57BL/6J mouse at 10 mg/kg, ip by LC-MS/MS analysis; assay type: ADME, organism-based; settings: in vivo
# Procedure, shortened: (§2)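 Mice aged 21-28 days postnatal received one i.p. dose (10 mL/kg), and plasma and brain were sampled at 15–240 min. Decarboxylated neutral cannabinoids were measured by LC-MS/MS against known standards, alongside the parent acid.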
# [7] = Drug metabolism in brain of anesthetized C57BL/6J mouse at 10 mg/kg, ip by LC-MS/MS analysis; assay type: ADME, organism-based; settings: in vivo; procedure, shortened: as §2
# [8] = Ratio of drug level in anesthetized C57BL/6J mouse brain to plasma at 10 mg/kg, ip administered as single dose measured upto 240 mins by LC-MS/MS analysis; assay type: ADME, organism-based; settings: read-out: BPR; procedure, shortened: as §1
# [9] = Tmax in anesthetized C57BL/6J mouse brain at 10 mg/kg, ip administered as single dose measured upto 240 mins in presence of vegetable oil by LC-MS/MS analysis; assay type: ADME, organism-based; procedure, shortened: as §1
# [10] = AUC in anesthetized C57BL/6J mouse brain at 10 mg/kg, ip administered as single dose measured upto 240 mins in presence of tween-80 by LC-MS/MS analysis; assay type: ADME, organism-based; parameters: dose 10 mg/kg, time < 4 hr, route intraperitoneal; settings: in vivo, 4 h; procedure, shortened: as §1
# [11] = Cmax in anesthetized C57BL/6J mouse plasma at 10 mg/kg, ip administered as single dose measured upto 240 mins by LC-MS/MS analysis; assay type: ADME, organism-based; parameters: dose 10 mg/kg, route intraperitoneal; procedure, shortened: as §1
# [12] = Cmax in anesthetized C57BL/6J mouse brain at 10 mg/kg, ip administered as single dose measured upto 240 mins by LC-MS/MS analysis; assay type: ADME, organism-based; parameters: dose 10 mg/kg, route intraperitoneal; settings: in vivo, 4 h; procedure, shortened: as §1
# [13] = Half life in anesthetized C57BL/6J mouse brain at 10 mg/kg, ip administered as single dose measured upto 240 mins in presence of tween-80 by LC-MS/MS analysis; assay type: ADME, organism-based; procedure, shortened: as §1
# [14] = Half life in anesthetized C57BL/6J mouse brain at 10 mg/kg, ip administered as single dose measured upto 240 mins by LC-MS/MS analysis; assay type: ADME, organism-based; procedure, shortened: as §1
# [15] = Ratio of drug level in anesthetized C57BL/6J mouse brain to plasma at 5 mg/kg, ip administered as single dose measured upto 240 mins in presence of tween-80 by LC-MS/MS analysis; assay type: ADME, organism-based; settings: read-out: BPR
# [16] = Tmax in anesthetized C57BL/6J mouse plasma at 10 mg/kg, ip administered as single dose measured upto 240 mins in presence of tween-80 by LC-MS/MS analysis; assay type: ADME, organism-based; procedure, shortened: as §1
# [17] = Tmax in anesthetized C57BL/6J mouse brain at 10 mg/kg, ip administered as single dose measured upto 240 mins in presence of tween-80 by LC-MS/MS analysis; assay type: ADME, organism-based; procedure, shortened: as §1
# [18] = Half life in anesthetized C57BL/6J mouse brain at 10 mg/kg, ip administered as single dose measured upto 240 mins in presence of vegetable oil by LC-MS/MS analysis; assay type: ADME, organism-based; procedure, shortened: as §1
# [19] = Cmax in anesthetized C57BL/6J mouse plasma at 10 mg/kg, ip administered as single dose measured upto 240 mins in presence of tween-80 by LC-MS/MS analysis; assay type: ADME, organism-based; parameters: dose 10 mg/kg, route intraperitoneal; procedure, shortened: as §1
# [20] = Half life in anesthetized C57BL/6J mouse plasma at 10 mg/kg, ip administered as single dose measured upto 240 mins in presence of vegetable oil by LC-MS/MS analysis; assay type: ADME, organism-based; procedure, shortened: as §1
# [21] = Tmax in anesthetized C57BL/6J mouse plasma at 10 mg/kg, ip administered as single dose measured upto 240 mins in presence of vegetable oil by LC-MS/MS analysis; assay type: ADME, organism-based; procedure, shortened: as §1
# [22] = AUC in anesthetized C57BL/6J mouse plasma at 10 mg/kg, ip administered as single dose measured upto 240 mins in presence of vegetable oil by LC-MS/MS analysis; assay type: ADME, organism-based; parameters: time < 4 hr, dose 10 mg/kg, route intraperitoneal; procedure, shortened: as §1
# [23] = Cmax in anesthetized C57BL/6J mouse plasma at 10 mg/kg, ip administered as single dose measured upto 240 mins in presence of vegetable oil by LC-MS/MS analysis; assay type: ADME, organism-based; parameters: dose 10 mg/kg, route intraperitoneal; procedure, shortened: as §1
# [24] = Tmax in anesthetized C57BL/6J mouse plasma at 10 mg/kg, ip administered as single dose measured upto 240 mins by LC-MS/MS analysis; assay type: ADME, organism-based; procedure, shortened: as §1
# [25] = Tmax in anesthetized C57BL/6J mouse brain at 10 mg/kg, ip administered as single dose measured upto 240 mins by LC-MS/MS analysis; assay type: ADME, organism-based; procedure, shortened: as §1
# Mus musculus = experiment: Anticonvulsant activity against hyperthermia-induced seizure in Scn1aRX/+ mouse model of Dravet syndrome assessed as increase in generalized tonic-clonic seizure temperature threshold at 10 to 30 mg/kg, ip administered as single dose measured by RET-3 rectal probe; assay type: functional, organism-based
# [26] = Cmax in anesthetized C57BL/6J mouse brain at 10 mg/kg, ip administered as single dose measured upto 240 mins in presence of vegetable oil by LC-MS/MS analysis; assay type: ADME, organism-based; parameters: dose 10 mg/kg, route intraperitoneal; settings: in vivo, 4 h; procedure, shortened: as §1
# [27] = Half life in anesthetized C57BL/6J mouse plasma at 10 mg/kg, ip administered as single dose measured upto 240 mins by LC-MS/MS analysis; assay type: ADME, organism-based; procedure, shortened: as §1
# [28] = AUC in anesthetized C57BL/6J mouse plasma at 10 mg/kg, ip administered as single dose measured upto 240 mins by LC-MS/MS analysis; assay type: ADME, organism-based; parameters: time < 4 hr, dose 10 mg/kg, route intraperitoneal; procedure, shortened: as §1
# [29] = Half life in anesthetized C57BL/6J mouse plasma at 10 mg/kg, ip administered as single dose measured upto 240 mins in presence of tween-80 by LC-MS/MS analysis; assay type: ADME, organism-based; procedure, shortened: as §1
# [30] = Ratio of drug level in anesthetized C57BL/6J mouse brain to plasma at 5 mg/kg, ip administered as single dose measured upto 240 mins in presence of vegetable oil by LC-MS/MS analysis; assay type: ADME, organism-based; settings: read-out: BPR
# [31] = Partition coefficient, log P of compound; assay type: physicochemical; settings: octanol/water
# [32] = Drug uptake in plasma of anesthetized C57BL/6J mouse assessed as purity of compound at 10 mg/kg, ip by LC-MS/MS analysis; assay type: ADME, organism-based; settings: in vivo; procedure, shortened: as §2
# [33] = Drug metabolism in brain of anesthetized C57BL/6J mouse assessed as decrease in decarboxylation of parent compound at 5 mg/kg, ip by LC-MS/MS analysis; assay type: ADME, organism-based; settings: in vivo; procedure, shortened: as §2
# [34] = Cmax in anesthetized C57BL/6J mouse plasma at 5 mg/kg, ip administered as single dose measured upto 240 mins by LC-MS/MS analysis; assay type: ADME, organism-based; parameters: dose 5 mg/kg, route intraperitoneal; procedure, shortened: as §1
# [35] = AUC in anesthetized C57BL/6J mouse plasma at 5 mg/kg, ip administered as single dose measured upto 240 mins by LC-MS/MS analysis; assay type: ADME, organism-based; parameters: dose 5 mg/kg, time < 4 hr, route intraperitoneal; procedure, shortened: as §1
# [36] = Drug metabolism in plasma of anesthetized C57BL/6J mouse assessed as decrease in decarboxylation of parent compound at 5 mg/kg, ip by LC-MS/MS analysis; assay type: ADME, organism-based; settings: in vivo; procedure, shortened: as §2
# [37] = Tmax in anesthetized C57BL/6J mouse plasma at 5 mg/kg, ip administered as single dose measured upto 240 mins by LC-MS/MS analysis; assay type: ADME, organism-based; procedure, shortened: as §1
# [38] = Cmax in anesthetized C57BL/6J mouse brain at 5 mg/kg, ip administered as single dose measured upto 240 mins by LC-MS/MS analysis; assay type: ADME, organism-based; parameters: dose 5 mg/kg, route intraperitoneal; settings: in vivo, 4 h, BLD = below limit of detection; procedure, shortened: as §1
# [39] = Half life in anesthetized C57BL/6J mouse plasma at 5 mg/kg, ip administered as single dose measured upto 240 mins by LC-MS/MS analysis; assay type: ADME, organism-based; procedure, shortened: as §1
Structure (SMILES),pKa [2],AUC at 4 h [4] [ng·h/mL],Drug uptake [6] [%],Drug metabolism [7],Cmax [11] [ng/mL],Tmax [16] [min],Cmax [19] [ng/mL],half-life [20] [min],Tmax [21] [min],AUC at 4 h [22] [ng·h/mL],Cmax [23] [ng/mL],Tmax [24] [min],half-life [27] [min],AUC at 4 h [28] [ng·h/mL],half-life [29] [min],logP [31],other results
C=C(C)[C@@H]1CCC(C)=C[C@H]1c1c(O)cc(CCCCC)c(C(=O)O)c1O [CANNABIDIOLIC ACID],2.91,9970,0.5,Metabolite_Notdetected,29600,15,17600,92,30,78300,29600,30,92,78300,55,6.63,Cmax [1]: 13.2 ng/mg; AUC [3]: 183 ng·min/g; AUC [5]: 183 µg·min/g; Kp at 4 h [8]: 0.04; Tmax [9]: 45 min; AUC [10]: 1142 ng·min/g; Cmax [12]: 2 ng/mg; half-life [13]: 67 min; half-life [14]: 41 min; Kp at 4 h [15]: 1.9; Tmax [17]: 30 min; half-life [18]: 41 min; Tmax [25]: 45 min; Activity (Mus musculus): Active; Cmax [26]: 2 ng/mg; Kp at 4 h [30]: 0.04
CCCCCc1cc2c(c(O)c1C(=O)O)[C@@H]1C=C(C)CC[C@H]1C(C)(C)O2 [DELTA9-TETRAHYDROCANNABINOLIC ACID A],2.89,5630,1,Metabolite_Notdetected,2800,15,6900,67,15,5030,2800,15,67,5030,33,6.25,Cmax ([1]; BLD = below limit of detection): Bld; Cmax ([12]; BLD = below limit of detection): Bld; Drug uptake [32]: 95%; Cmax ([26]; BLD = below limit of detection): Bld
CCCCCc1cc2c(c(O)c1C(=O)O)C=CC(C)(CCC=C(C)C)O2 (stereo unspecified),2.87,,,,,,,,,,,,,,,6.91,Drug metabolism [33]: Metabolite_Notdetected; Cmax [34]: 3300 ng/mL; AUC at 4 h [35]: 2880 ng·h/mL; Drug metabolism [36]: Metabolite_Notdetected; Tmax [37]: 30 min; Cmax [38]: Bld; half-life [39]: 24 min
